In ChEMBL document CHEMBL4425110, “ICI 56,780 Optimization: Structure-Activity Relationship Studies of 7-(2-Phenoxyethoxy)-4(1H)-quinolones with Antimalarial Activity” (J Med Chem, 2016):
Activity calls are given as the source filed them. No cut-off for these calls is given here.

System: Plasmodium falciparum
Assay: Antimalarial activity against Plasmodium falciparum TM90-C2B
Format: functional, organism-based
Conditions: not given

SMILES	EC50 [nM]
COC(=O)c1c[nH]c2ccc(OCCc3ccccc3)cc2c1=O	3050
CCCCc1cc2c(=O)c(I)c(C)[nH]c2cc1OCCOc1ccccc1	5.87
COC(=O)c1c[nH]c2ccc(OCc3ccccc3)cc2c1=O	1100
CCCCc1cc2c(=O)c(Br)c(C)[nH]c2cc1OCCOc1ccccc1	12.2
COC(=O)c1c[nH]c2cc(OCCOc3ccccc3)c(Cl)cc2c1=O	617
COC(=O)c1c[nH]c2ccc(OCCCc3ccccc3)cc2c1=O	3670
COC(=O)c1c[nH]c2cc(OCCCc3ccccc3)ccc2c1=O	> 784
CCCCc1cc2c(=O)c(C(=O)OC)c[nH]c2cc1OCCOc1ccccc1	7.89
CCCCc1cc2c(=O)c(CC)c[nH]c2cc1OCCOc1ccccc1	1.92
COC(=O)c1c[nH]c2cc(OCCc3ccccc3)ccc2c1=O	7740
COC(=O)c1c[nH]c2cc(Oc3ccccc3)ccc2c1=O	1950
CCCCc1cc2c(=O)c(C(=O)NCCO)c[nH]c2cc1OCCOc1ccccc1	5890

System: not listed separately
Assay: Solubility in pH 6.5 buffer by HPLC based UV spectroscopy
Format: physicochemical
Conditions: not given

SMILES	solubility [µM]
CCCCc1cc2c(=O)c(C(=O)NCCO)c[nH]c2cc1OCCOc1ccccc1	> 20

System: not listed separately
Assay: Liver blood index, ratio of EC50 for Plasmodium falciparum W2 to EC50 for Plasmodium berghei
Format: functional
Conditions: not given
In short: (§1)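 Liver-stage EC50 measured in vitro against P. berghei. Liver blood index is the blood-stage EC50 divided by the P. berghei EC50, using either W2 or TM90-C2B as the blood-stage strain.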

SMILES	Ratio EC50
COC(=O)c1c[nH]c2ccc(OCCc3ccccc3)cc2c1=O	3.53
COC(=O)c1c[nH]c2ccc(OCc3ccccc3)cc2c1=O	0.091
CCCCc1cc2c(=O)c(Br)c(C)[nH]c2cc1OCCOc1ccccc1	1.23
COC(=O)c1c[nH]c2cc(OCCOc3ccccc3)c(Cl)cc2c1=O	158
COC(=O)c1c[nH]c2ccc(OCCCc3ccccc3)cc2c1=O	1.3
COC(=O)c1c[nH]c2cc(OCCCc3ccccc3)ccc2c1=O	0.14
CCCCc1cc2c(=O)c(C(=O)OC)c[nH]c2cc1OCCOc1ccccc1	0.75
CCCCc1cc2c(=O)c(CC)c[nH]c2cc1OCCOc1ccccc1	0.166
COC(=O)c1c[nH]c2cc(Oc3ccccc3)ccc2c1=O	0.15
CCCCc1cc2c(=O)c(C(=O)NCCO)c[nH]c2cc1OCCOc1ccccc1	19.8

System: J774
Assay: Cytotoxicity against mouse J774 cells
Format: cell-based
Conditions: not given

SMILES	EC50 [nM]
COC(=O)c1c[nH]c2ccc(OCCc3ccccc3)cc2c1=O	2200
COC(=O)c1c[nH]c2ccc(OCc3ccccc3)cc2c1=O	7590
CCCCc1cc2c(=O)c(Br)c(C)[nH]c2cc1OCCOc1ccccc1	> 10000
COC(=O)c1c[nH]c2cc(OCCOc3ccccc3)c(Cl)cc2c1=O	> 20000
COC(=O)c1c[nH]c2ccc(OCCCc3ccccc3)cc2c1=O	17100
COC(=O)c1c[nH]c2cc(OCCCc3ccccc3)ccc2c1=O	1480
CCCCc1cc2c(=O)c(C(=O)OC)c[nH]c2cc1OCCOc1ccccc1	> 20000
CCCCc1cc2c(=O)c(CC)c[nH]c2cc1OCCOc1ccccc1	360
COC(=O)c1c[nH]c2cc(OCCc3ccccc3)ccc2c1=O	17200
COC(=O)c1c[nH]c2cc(Oc3ccccc3)ccc2c1=O	9120
CCCCc1cc2c(=O)c(C(=O)NCCO)c[nH]c2cc1OCCOc1ccccc1	> 20000

System: not listed separately
Assay: Liver blood index, ratio of EC50 for Plasmodium falciparum TM90-C2B to EC50 for Plasmodium berghei
Format: functional
Conditions: not given
In short: as §1

SMILES	Ratio EC50
COC(=O)c1c[nH]c2ccc(OCCc3ccccc3)cc2c1=O	438
COC(=O)c1c[nH]c2ccc(OCc3ccccc3)cc2c1=O	8.66
CCCCc1cc2c(=O)c(Br)c(C)[nH]c2cc1OCCOc1ccccc1	5.75
COC(=O)c1c[nH]c2cc(OCCOc3ccccc3)c(Cl)cc2c1=O	9790
COC(=O)c1c[nH]c2ccc(OCCCc3ccccc3)cc2c1=O	331
CCCCc1cc2c(=O)c(C(=O)OC)c[nH]c2cc1OCCOc1ccccc1	152
CCCCc1cc2c(=O)c(CC)c[nH]c2cc1OCCOc1ccccc1	0.725
COC(=O)c1c[nH]c2cc(Oc3ccccc3)ccc2c1=O	17.7
CCCCc1cc2c(=O)c(C(=O)NCCO)c[nH]c2cc1OCCOc1ccccc1	460

System: Plasmodium berghei
Assay: Antimalarial activity against Plasmodium berghei infected in mouse assessed as inhibition of parasitemia at 50 mg/kg, po administered as single dose measured on day 3 post drug exposure relative to untreated control
Format: functional
Conditions: 72 h
In short: (§2)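 Two infected mice per compound were each given a single oral dose of 50 mg/kg, suspended in PEG400, on day 1 post-exposure. Parasitemia was assessed on days 3 and 6 post-exposure.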

SMILES	inhibition in vivo at 50 mg/kg [%]
COC(=O)c1c[nH]c2ccc(OCCc3ccccc3)cc2c1=O	7.69
CCCCc1cc2c(=O)c(I)c(C)[nH]c2cc1OCCOc1ccccc1	53.9
CCCCc1cc2c(=O)c(Br)c(C)[nH]c2cc1OCCOc1ccccc1	100
COC(=O)c1c[nH]c2cc(OCCOc3ccccc3)c(Cl)cc2c1=O	< 1
COC(=O)c1c[nH]c2ccc(OCCCc3ccccc3)cc2c1=O	76.9
COC(=O)c1c[nH]c2cc(OCCCc3ccccc3)ccc2c1=O	69.2
CCCCc1cc2c(=O)c(C(=O)OC)c[nH]c2cc1OCCOc1ccccc1	76.9
CCCCc1cc2c(=O)c(CC)c[nH]c2cc1OCCOc1ccccc1	69.2
COC(=O)c1c[nH]c2cc(OCCc3ccccc3)ccc2c1=O	60
COC(=O)c1c[nH]c2cc(Oc3ccccc3)ccc2c1=O	40
CCCCc1cc2c(=O)c(C(=O)NCCO)c[nH]c2cc1OCCOc1ccccc1	40

System: Plasmodium berghei
Assay: Antimalarial activity against Plasmodium berghei
Format: functional, organism-based
Conditions: not given
In short: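 In vitro liver-stage (exoerythrocytic) assay against P. berghei; the value is the EC50 (nM).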

SMILES	EC50 [nM]
COC(=O)c1c[nH]c2ccc(OCCc3ccccc3)cc2c1=O	6.97
COC(=O)c1c[nH]c2ccc(OCc3ccccc3)cc2c1=O	127
CCCCc1cc2c(=O)c(Br)c(C)[nH]c2cc1OCCOc1ccccc1	2.12
COC(=O)c1c[nH]c2cc(OCCOc3ccccc3)c(Cl)cc2c1=O	0.063
COC(=O)c1c[nH]c2ccc(OCCCc3ccccc3)cc2c1=O	11.1
COC(=O)c1c[nH]c2cc(OCCCc3ccccc3)ccc2c1=O	5.26
CCCCc1cc2c(=O)c(C(=O)OC)c[nH]c2cc1OCCOc1ccccc1	0.052
CCCCc1cc2c(=O)c(CC)c[nH]c2cc1OCCOc1ccccc1	2.65
COC(=O)c1c[nH]c2cc(Oc3ccccc3)ccc2c1=O	110
CCCCc1cc2c(=O)c(C(=O)NCCO)c[nH]c2cc1OCCOc1ccccc1	12.8

System: Plasmodium berghei
Assay: Antimalarial activity against GFP expressing Plasmodium berghei infected in mouse assessed as average time for mouse death at 10 mg/kg, po administered on days 3, 4 and 5 and measured on day 6 post drug exposure by Giemsa staining based modified Thompson test
Format: functional
Conditions: not given

SMILES	Time [days]
CCCCc1cc2c(=O)c(Br)c(C)[nH]c2cc1OCCOc1ccccc1	13
CCCCc1cc2c(=O)c(C(=O)OC)c[nH]c2cc1OCCOc1ccccc1	13
O=C1C(O)=C([C@H]2CC[C@H](c3ccc(Cl)cc3)CC2)C(=O)c2ccccc21 [ATOVAQUONE]	30

System: Plasmodium falciparum
Assay: Resistance index, ratio of EC50 for Plasmodium falciparum TM90-C2B to EC50 for Plasmodium falciparum W2
Format: functional
Conditions: not given

SMILES	Ratio EC50
COC(=O)c1c[nH]c2ccc(OCCc3ccccc3)cc2c1=O	124
CCCCc1cc2c(=O)c(I)c(C)[nH]c2cc1OCCOc1ccccc1	6.77
CCCCc1cc2c(=O)c(Br)c(C)[nH]c2cc1OCCOc1ccccc1	4.69
COC(=O)c1c[nH]c2cc(OCCOc3ccccc3)c(Cl)cc2c1=O	62.1
COC(=O)c1c[nH]c2ccc(OCCCc3ccccc3)cc2c1=O	255
COC(=O)c1c[nH]c2cc(OCCCc3ccccc3)ccc2c1=O	>1100
CCCCc1cc2c(=O)c(C(=O)OC)c[nH]c2cc1OCCOc1ccccc1	202
CCCCc1cc2c(=O)c(CC)c[nH]c2cc1OCCOc1ccccc1	4.36
COC(=O)c1c[nH]c2cc(OCCc3ccccc3)ccc2c1=O	55.7
COC(=O)c1c[nH]c2cc(Oc3ccccc3)ccc2c1=O	117
CCCCc1cc2c(=O)c(C(=O)NCCO)c[nH]c2cc1OCCOc1ccccc1	23.3

System: Plasmodium berghei
Assay: Antimalarial activity against Plasmodium berghei infected in mouse assessed as inhibition of parasitemia at 50 mg/kg, po administered as single dose measured on day 6 post drug exposure relative to untreated control
Format: functional
Conditions: 144 h
In short: as §2

SMILES	inhibition in vivo at 50 mg/kg [%]
COC(=O)c1c[nH]c2ccc(OCCc3ccccc3)cc2c1=O	< 1
CCCCc1cc2c(=O)c(I)c(C)[nH]c2cc1OCCOc1ccccc1	19.6
COC(=O)c1c[nH]c2ccc(OCc3ccccc3)cc2c1=O	< 1
CCCCc1cc2c(=O)c(Br)c(C)[nH]c2cc1OCCOc1ccccc1	49.5
COC(=O)c1c[nH]c2cc(OCCOc3ccccc3)c(Cl)cc2c1=O	< 1
COC(=O)c1c[nH]c2ccc(OCCCc3ccccc3)cc2c1=O	< 1
COC(=O)c1c[nH]c2cc(OCCCc3ccccc3)ccc2c1=O	47.1
CCCCc1cc2c(=O)c(C(=O)OC)c[nH]c2cc1OCCOc1ccccc1	49
CCCCc1cc2c(=O)c(CC)c[nH]c2cc1OCCOc1ccccc1	17.7
COC(=O)c1c[nH]c2cc(OCCc3ccccc3)ccc2c1=O	< 1
COC(=O)c1c[nH]c2cc(Oc3ccccc3)ccc2c1=O	29.8
CCCCc1cc2c(=O)c(C(=O)NCCO)c[nH]c2cc1OCCOc1ccccc1	< 1

System: Plasmodium berghei
Assay: Antimalarial activity against GFP expressing Plasmodium berghei infected in mouse assessed as inhibition of parasitemia at 10 mg/kg, po administered on days 3, 4 and 5 and measured on day 13 post drug exposure by Giemsa staining based modified Thompson test
Format: functional, organism-based
Conditions: not given

SMILES	Activity
CCCCc1cc2c(=O)c(Br)c(C)[nH]c2cc1OCCOc1ccccc1	inactive

System: Plasmodium falciparum
Assay: Antimalarial activity against Plasmodium falciparum W2
Format: functional, organism-based
Conditions: not given

SMILES	EC50 [nM]
COC(=O)c1c[nH]c2ccc(OCCc3ccccc3)cc2c1=O	24.6
CCCCc1cc2c(=O)c(I)c(C)[nH]c2cc1OCCOc1ccccc1	0.867
COC(=O)c1c[nH]c2ccc(OCc3ccccc3)cc2c1=O	11.6
CCCCc1cc2c(=O)c(Br)c(C)[nH]c2cc1OCCOc1ccccc1	2.6
COC(=O)c1c[nH]c2cc(OCCOc3ccccc3)c(Cl)cc2c1=O	9.93
COC(=O)c1c[nH]c2ccc(OCCCc3ccccc3)cc2c1=O	14.4
COC(=O)c1c[nH]c2cc(OCCCc3ccccc3)ccc2c1=O	0.711
CCCCc1cc2c(=O)c(C(=O)OC)c[nH]c2cc1OCCOc1ccccc1	0.039
CCCCc1cc2c(=O)c(CC)c[nH]c2cc1OCCOc1ccccc1	0.44
COC(=O)c1c[nH]c2cc(OCCc3ccccc3)ccc2c1=O	139
COC(=O)c1c[nH]c2cc(Oc3ccccc3)ccc2c1=O	16.6
CCCCc1cc2c(=O)c(C(=O)NCCO)c[nH]c2cc1OCCOc1ccccc1	253

System: Plasmodium berghei
Assay: Antimalarial activity against GFP expressing Plasmodium berghei infected in mouse assessed as inhibition of parasitemia at 10 mg/kg, po administered on days 3, 4 and 5 and measured on day 6 post drug exposure by Giemsa staining based modified Thompson test
Format: functional
Conditions: 144 h

SMILES	inhibition in vivo at 10 mg/kg [%]
CCCCc1cc2c(=O)c(Br)c(C)[nH]c2cc1OCCOc1ccccc1	61
CCCCc1cc2c(=O)c(C(=O)OC)c[nH]c2cc1OCCOc1ccccc1	< 1
